Results as given in PubChem BioAssay AID743238 (Broad Institute, 2013).
About 200 (0.056%) of roughly 360,000 compounds were called active. What follows is part of a selection rich in actives, with near analogues and random picks from the rest. A number with no mark means an inactive call.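 The calls were made as follows: active = mean normalized replicate activation at least 10% and every replicate at or above 10%; inconclusive = only one of the two criteria met; inactive = mean below 10% and not all replicates reach 10%.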

Test: activators of inactive X chromosome reactivation, primary screen, imaging, XiGFP fibroblasts, GFP high-content imaging, set 2 (AID 743238);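 also: 0% = median of on-plate neutral control wells and 100% = ellipticine 6 µM median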
Settings: XiGFP mouse fibroblasts, % GFP-positive cells imaging, 3 d; at 7.58 µM; hits give high values; cells co-treated with 5-aza-dC sensitizer; scaled so ellipticine positive control = 100%
Procedure, shortened: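 Assay system: SV40-immortalized XiGFP fibroblast cells, line 68-5-11; buffer or medium: DMEM plus 5-aza-dC sensitizer; compound: one concentration, pinned; timing: compounds 3 days, fix/stain 15 min at room temperature; benchmarks: positive control ellipticine, 6 µM final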
Molecule `C[C@H]1CCCCO[C@@H](CN(C)C(=O)Nc2ccccc2)[C@@H](C)CN([C@@H](C)CO)C(=O)c2cc(NC(=O)CCC(F)(F)F)ccc2O1` has an activation of 0.045%. In the case of `O=C(NCc1ccc(F)cc1)[C@@H]1[C@@H](CO)[C@@H]2Cn3c(cccc3=O)[C@@H]2N1C(=O)c1cccnc1`, the activation is reported as 0.173%. For `C[C@H](O)C#Cc1ccc2c(c1)O[C@@H](CN(C)Cc1cccnc1)[C@H](C)CN([C@H](C)CO)S2(=O)=O`, the activation was 0.253%. For `COc1ccc(N2C(=O)C3CCCN3C2c2cccc(OC)c2)cc1` (stereo not drawn), the activation was 12.3% (active). `COc1cccc(-c2ccc([C@@H]3[C@H]4CN(C(=O)c5cccnc5)CC(=O)N4[C@H]3CO)cc2)c1` gave an activation of 0.076%. Molecule `CCCN(C)C[C@@H]1Oc2ncc(C#Cc3ccccc3)cc2C(=O)N([C@H](C)CO)C[C@@H]1C` has an activation of -0.009%. With `C#Cc1cc(N2CCN(C(=O)c3ccoc3)CC2)n2nc(-c3cccc(Cl)c3)cc2n1` the activation was 34% (active). `COc1ccc2c3c(n(C)c2c1)[C@@H](CO)N(C(C)=O)CC31CCN(Cc2ccc(Cl)cc2)CC1` gave an activation of 0.225%. With `C[C@@H]1CCCCO[C@H](CN(C)Cc2ccncc2)[C@@H](C)CN([C@H](C)CO)C(=O)c2cc(NS(C)(=O)=O)ccc2O1` the activation was -0.0215%. Molecule `C/C=C/c1ccc([C@H]2[C@@H](CO)N3CCCCN(C(=O)c4ccc(F)cc4)C[C@@H]23)cc1` has an activation of 0.11%. For `CC(C)(C)n1nc2c(c1NC(=O)c1cc3ccccc3o1)CSC2`, the activation was 0%. In the case of `C[C@H](CO)N1C[C@H](C)[C@@H](CN(C)S(C)(=O)=O)Oc2ccc(NC(=O)Nc3ccc4c(c3)OCO4)cc2CC1=O`, the activation is reported as 0.005%. `C/C=C/c1ccc([C@H]2[C@@H](CO)N(C(=O)CC)[C@H]2CN(C)C(=O)C2CC2)cc1` gave an activation of 0.008%. Work on `O=C(c1ccncc1)N1CC(=O)N2[C@H](C1)[C@@H](c1ccc(C#CCC3CCCC3)cc1)[C@@H]2CO` yielded an activation of 0.192%. With `COc1ccc2c3c([nH]c2c1)[C@@H](CO)N(Cc1cc(F)ccc1F)CC31CCN(C(=O)C2CCC2)CC1` the activation was 0.358%. `CO[C@H]1CN(C)C(=O)c2cc(NS(C)(=O)=O)ccc2OC[C@@H](C)N(C)C[C@@H]1C` gave an activation of -0.465%. For `CN1CCN(C(=O)C[C@H]2CC[C@H]3[C@@H](COC[C@H](O)CN3CC3CCCC3)O2)CC1`, the activation was 0.0235%. `C[C@H]1CN([C@@H](C)CO)C(=O)c2cc(Br)cnc2O[C@H]1CN(C)Cc1cccc(F)c1` gave an activation of 0.497%.
